Tests used:
Rattus norvegicus [1] = assay: Tested in vivo for the biodistribution in rat ovaries after 3 hours following an intravenous dose of 120 microCi of drug in 10%ethanol saline; assay type: ADME, organism-based, Female gonad
Summary of the method: (§1)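 Immature (25-day-old) female Sprague-Dawley rats, ether-anesthetized, given the fluorine-18-labeled estrogen by femoral vein injection in 10% ethanol saline. […] Other groups were killed by decapitation at 1 or 3 h. Blood and organs were weighed and gamma-counted. Data are % injected dose/g, mean ± SD, typically n = 5 per group.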

Rattus norvegicus [2] = assay: Tested in vivo for the biodistribution in rat thymus at 1 hour after intravenous dose of 15 microCi of the drug and 15 micro g of estradiol; assay type: ADME, organism-based; summary of the method: as §1
Rattus norvegicus [3] = assay: Tested in vivo for the biodistribution in rat uterus at 1 hour after intravenous dose of 15 microCi of the drug and 15 micro g of estradiol; assay type: ADME, organism-based
Summary of the method: (§2)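 Female Sprague-Dawley rats, 25 days old (~40–53 g), ether-anesthetized, given the 18F-labeled estrogen iv via femoral vein in 10% ethanol saline. […] Others were sacrificed by decapitation at 1 or 3 h. Blood and organs were excised, weighed and gamma counted as % injected dose/g, mean ± SD, typically n = 5 (4–6).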

[4] = target: T1, Alpha-fetoprotein (Rattus norvegicus) (UniProt P02773); assay: Relative binding affinity for Alphafetoprotein
T1 sequence (whole entry): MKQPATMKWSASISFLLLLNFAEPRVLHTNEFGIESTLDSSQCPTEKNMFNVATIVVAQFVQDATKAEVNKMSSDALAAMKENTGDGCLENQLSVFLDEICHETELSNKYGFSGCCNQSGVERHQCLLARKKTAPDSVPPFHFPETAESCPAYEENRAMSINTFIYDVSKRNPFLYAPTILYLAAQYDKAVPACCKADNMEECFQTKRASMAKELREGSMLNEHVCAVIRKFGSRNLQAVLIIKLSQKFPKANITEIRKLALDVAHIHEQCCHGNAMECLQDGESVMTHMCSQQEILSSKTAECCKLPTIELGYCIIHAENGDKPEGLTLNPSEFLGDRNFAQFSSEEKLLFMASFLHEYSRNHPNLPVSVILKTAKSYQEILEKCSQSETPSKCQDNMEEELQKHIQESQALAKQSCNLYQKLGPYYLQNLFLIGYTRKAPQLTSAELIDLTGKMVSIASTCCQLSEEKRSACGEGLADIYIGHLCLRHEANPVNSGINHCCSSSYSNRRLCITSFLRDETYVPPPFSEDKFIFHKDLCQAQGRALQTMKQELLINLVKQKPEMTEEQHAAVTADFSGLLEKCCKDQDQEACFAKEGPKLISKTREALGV

Rattus norvegicus [5] = assay: Tested in vivo for the biodistribution in rat uterus/muscle at 1 hour after intravenous dose of 15 microCi of drug in 10%ethanol saline; assay type: ADME, organism-based, Muscle tissue; summary of the method: as §2
Rattus norvegicus [6] = assay: Tested in vivo for the biodistribution in rat uterus/muscle at 1 hour after intravenous dose of 15 microCi of the drug and 15 ug of estradiol; assay type: ADME, organism-based, Muscle tissue; summary of the method: as §2
[7] = Partition coefficient (logP); assay type: physicochemical; details: octanol/water
Summary of the method: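 Octanol/water log P estimated from log k'w measured by reversed-phase HPLC (Minick method) on a C8 silica column.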

Rattus norvegicus [8] = assay: Tested in vivo for the biodistribution in rat bone after 3 hours following an intravenous dose of 15 microCi of drug in 10%ethanol saline; assay type: ADME, organism-based, Bone element
Summary of the method: (§3)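 Ether-anesthetized 25-day-old female Sprague-Dawley rats (~40–53 g) got the [18F] tracer in 10% ethanol saline via femoral vein. Rats were decapitated at 1 or 3 h, and blood and organs were weighed and gamma-counted. Values are % injected dose/g as mean ± SD, n = 5 per time point.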

Rattus norvegicus [9] = assay: Tested in vivo for the biodistribution in rat uterus at 1 hour after intravenous dose of 15 microCi of drug in 10%ethanol saline; assay type: ADME, organism-based; summary of the method: as §2
Rattus norvegicus [10] = assay: Tested in vivo for the biodistribution in rat fat at 1 hour after intravenous dose of 15 microCi of drug in 10%ethanol saline; assay type: ADME, organism-based, Adipose tissue; summary of the method: as §3
Rattus norvegicus [11] = assay: Tested in vivo for the biodistribution in rat liver after 3 hours following an intravenous dose of 15 microCi of drug in 10%ethanol saline; assay type: ADME, organism-based; summary of the method: as §1
Rattus norvegicus [12] = assay: Tested in vivo for the biodistribution in rat muscle after 3 hours following an intravenous dose of 15 microCi of drug in 10%ethanol saline; assay type: ADME, organism-based, Muscle tissue; summary of the method: as §1
[13] = target: T2, Sex hormone-binding globulin (Homo sapiens) (UniProt P04278); assay: Relative binding affinity against sex steroid binding protein (SBP)
T2 sequence (whole entry): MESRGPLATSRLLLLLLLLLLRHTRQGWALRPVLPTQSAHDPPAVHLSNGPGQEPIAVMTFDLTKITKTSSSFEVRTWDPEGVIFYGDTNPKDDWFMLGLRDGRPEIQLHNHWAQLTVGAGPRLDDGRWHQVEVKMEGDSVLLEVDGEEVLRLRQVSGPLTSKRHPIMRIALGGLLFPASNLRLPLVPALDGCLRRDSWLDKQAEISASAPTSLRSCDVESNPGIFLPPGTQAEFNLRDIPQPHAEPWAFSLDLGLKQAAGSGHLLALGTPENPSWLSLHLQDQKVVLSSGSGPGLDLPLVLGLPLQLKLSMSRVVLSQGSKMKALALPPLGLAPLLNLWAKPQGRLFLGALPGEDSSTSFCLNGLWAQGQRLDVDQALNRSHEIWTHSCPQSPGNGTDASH

Rattus norvegicus [14] = assay: Tested in vivo for the biodistribution in rat bone at 1 hour after intravenous dose of 15 microCi of the drug and 15 ug of estradiol; assay type: ADME, organism-based, Bone element
Rattus norvegicus [15] = assay: Tested in vivo for the biodistribution in blood of female rat at 1 hour after intravenous dose of 15 microCi of drug in 10%ethanol saline; assay type: ADME, organism-based; summary of the method: as §3
Rattus norvegicus [16] = assay: Tested in vivo for the biodistribution in rat liver at 1 hour after intravenous dose of 15 microCi of the drug and 15 u g of estradiol; assay type: ADME, organism-based; summary of the method: as §1
Rattus norvegicus [17] = assay: Tested in vivo for the biodistribution in rat muscle at 1 hour after intravenous dose of 15 microCi of the drug and 15 ug of estradiol; assay type: ADME, organism-based, Muscle tissue; summary of the method: as §1
Rattus norvegicus [18] = assay: Tested in vivo for the biodistribution in rat thymus after 3 hours following an intravenous dose of 15 microCi of drug in 10%ethanol saline; assay type: ADME, organism-based; summary of the method: as §1
Rattus norvegicus [19] = assay: Tested in vivo for the biodistribution in rat liver at 1 hour after intravenous dose of 15 microCi of drug in 10%ethanol saline; assay type: ADME, organism-based; summary of the method: as §1
Rattus norvegicus [20] = assay: Tested in vivo for the biodistribution in rat muscle at 1 hour after intravenous dose of 15 microCi of drug in 10%ethanol saline; assay type: ADME, organism-based, Muscle tissue; summary of the method: as §1
Rattus norvegicus [21] = assay: Tested in vivo for the biodistribution in rat ovaries at 1 hour after intravenous dose of 15 microCi of the drug and 15 ug of estradiol; assay type: ADME, organism-based, Female gonad; summary of the method: as §1
Rattus norvegicus [22] = assay: Tested in vivo for the biodistribution in rat bone at 1 hour after intravenous dose of 15 microCi of drug in 10%ethanol saline; assay type: ADME, organism-based, Bone element; summary of the method: as §3
Rattus norvegicus [23] = assay: Tested in vivo for the biodistribution in rat uterus/blood after 3 hours following an intravenous dose of 15 microCi of drug in 10%ethanol saline; assay type: ADME, organism-based; summary of the method: as §2
Rattus norvegicus [24] = assay: Tested in vivo for the biodistribution in blood of female rat at 1 hour after intravenous dose of 15 microCi of the drug and 15 u g of estradiol; assay type: ADME, organism-based
Rattus norvegicus [25] = assay: Tested in vivo for the biodistribution in rat kidney at 1 hour after intravenous dose of 15 microCi of drug in 10%ethanol saline; assay type: ADME, organism-based; summary of the method: as §3
Rattus norvegicus [26] = assay: Tested in vivo for the biodistribution in rat thymus at 1 hour after intravenous dose of 15 microCi of drug in 10%ethanol saline; assay type: ADME, organism-based; summary of the method: as §1
Rattus norvegicus [27] = assay: Tested in vivo for the biodistribution in rat fat at 1 hour after intravenous dose of 15 microCi of the drug and 15 ug of estradiol; assay type: ADME, organism-based, Adipose tissue
Rattus norvegicus [28] = assay: Tested in vivo for the biodistribution in rat uterus after 3 hours following an intravenous dose of 15 microCi of drug in 10%ethanol saline; assay type: ADME, organism-based; summary of the method: as §1
Rattus norvegicus [29] = assay: Tested in vivo for the biodistribution in rat fat after 3 hours following an intravenous dose of 15 microCi of drug in 10%ethanol saline; assay type: ADME, organism-based, Adipose tissue; summary of the method: as §3
Rattus norvegicus [30] = assay: Tested in vivo for the biodistribution in rat uterus/blood at 1 hour after intravenous dose of 15 microCi of the drug and 15 micro g of estradiol; assay type: ADME, organism-based; summary of the method: as §2
Rattus norvegicus [31] = assay: Tested in vivo for the biodistribution in rat uterus/muscle after 3 hours following an intravenous dose of 15 microCi of drug in 10%ethanol saline; assay type: ADME, organism-based, Muscle tissue; summary of the method: as §2
Rattus norvegicus [32] = assay: Tested in vivo for the biodistribution in rat kidney at 1 hour after intravenous dose of 15 microCi of the drug and 15 u g of estradiol; assay type: ADME, organism-based
Rattus norvegicus [33] = assay: Tested in vivo for the biodistribution in rat ovaries at 1 hour after intravenous dose of 15 microCi of drug in 10%ethanol saline; assay type: ADME, organism-based, Female gonad; summary of the method: as §1
[34] = target: T3, Estrogen receptor (Rattus norvegicus) (UniProt P06211+Q62986)
Rattus norvegicus [35] = assay: Tested in vivo for the biodistribution in blood of female rat after 3 hours following an intravenous dose of 15 microCi of drug in 10%ethanol saline; assay type: ADME, organism-based; summary of the method: as §3
Rattus norvegicus [36] = assay: Tested in vivo for the biodistribution in rat kidney after 3 hours following an intravenous dose of 15 microCi of drug in 10%ethanol saline; assay type: ADME, organism-based; summary of the method: as §3
[37] = target: T3, Estrogen receptor (Rattus norvegicus); remark: listed apart in the source
Rattus norvegicus [38] = assay: Tested in vivo for the biodistribution in rat uterus/blood at 1 hour after intravenous dose of 15 microCi of drug in 10%ethanol saline; assay type: ADME, organism-based; summary of the method: as §2

Injected (Rattus norvegicus [1]): 2.742%
Injected (Rattus norvegicus [2]): 0.186%
Injected (Rattus norvegicus [3]): 1.214%
relative binding affinity (RBA) [4]: 0.079
Injected (Rattus norvegicus [5]): 10.81%
Injected (Rattus norvegicus [6]): 7.11%
logP [7]: 3.72
Injected (Rattus norvegicus [8]): 1.077%
Injected (Rattus norvegicus [9]): 5.57%
Injected (Rattus norvegicus [10]): 1.692%
Injected (Rattus norvegicus [11]): 1.822%
Injected (Rattus norvegicus [12]): 0.307%
relative binding affinity (RBA) [13]: 0.55
Injected (Rattus norvegicus [14]): 1.057%
Injected (Rattus norvegicus [15]): 0.108%
Injected (Rattus norvegicus [16]): 3.615%
Injected (Rattus norvegicus [17]): 0.189%
Injected (Rattus norvegicus [18]): 0.453%
Injected (Rattus norvegicus [19]): 2.331%
Injected (Rattus norvegicus [20]): 0.513%
Injected (Rattus norvegicus [21]): 1.063%
Injected (Rattus norvegicus [22]): 0.889%
Injected (Rattus norvegicus [23]): 82.19%
Injected (Rattus norvegicus [24]): 0.202%
Injected (Rattus norvegicus [25]): 2.534%
Injected (Rattus norvegicus [26]): 0.779%
Injected (Rattus norvegicus [27]): 1.054%
Injected (Rattus norvegicus [28]): 6.89%
Injected (Rattus norvegicus [29]): 1.294%
Injected (Rattus norvegicus [30]): 6.3%
Injected (Rattus norvegicus [31]): 22.88%
Injected (Rattus norvegicus [32]): 1.716%
Injected (Rattus norvegicus [33]): 2.991%
BSI [34]: 158
Injected (Rattus norvegicus [35]): 0.084%
Injected (Rattus norvegicus [36]): 1.413%
NSB [37]: 1.6
Injected (Rattus norvegicus [38]): 52.37%
SMILES: CC[C@H]1C[C@]2(C)[C@@H](O)[C@@H](F)C[C@H]2[C@@H]2CCc3cc(O)ccc3[C@@H]12

From ChEMBL document CHEMBL1126705, “16 beta-([18F]fluoro)estrogens: systematic investigation of a new series of fluorine-18-labeled estrogens as potential imaging agents for estrogen-receptor-positive breast tumors” (J Med Chem, 1993)
